NR2E3 ag-1 = activates human photoreceptor nuclear receptor NR2E3; GST-NR2E3/biotin-RetCOR TR-FRET, 1536-well; Q9Y5X4; inhibition of corepressor binding, % at 4.78 µM; 320,000 tested, 0.12% active;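 active means percent inhibition above the cutoff of mean plus 3 SD of all tested compounds, set per screening campaign, cut at about 20% in these data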;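 further: 0% = DMSO wells and 100% = biotin wells as full block of FRET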
Target sequence (Q9Y5X4 whole entry, looked up): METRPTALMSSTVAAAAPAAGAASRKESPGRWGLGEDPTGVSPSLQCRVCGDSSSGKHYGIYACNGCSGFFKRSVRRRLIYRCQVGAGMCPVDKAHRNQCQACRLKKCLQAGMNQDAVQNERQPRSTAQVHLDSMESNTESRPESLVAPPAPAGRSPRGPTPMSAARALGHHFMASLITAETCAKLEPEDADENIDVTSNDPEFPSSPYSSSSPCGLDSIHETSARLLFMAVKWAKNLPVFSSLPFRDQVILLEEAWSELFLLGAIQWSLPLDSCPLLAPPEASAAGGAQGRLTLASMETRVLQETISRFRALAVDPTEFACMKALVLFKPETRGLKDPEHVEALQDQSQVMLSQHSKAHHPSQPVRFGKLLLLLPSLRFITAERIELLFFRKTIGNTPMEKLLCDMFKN
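Test system – NR2E3–RetCOR corepressor complex · Quantity – NR2E3 fusion 1.35 nM · Buffer or medium – Tris pH 7.5 · Incubation – Compound–protein incubation for 5 h at 4 °C · Technique – TR-FRET, Eu(K)-anti-GST donor, streptavidin-D2 acceptor, ex 340, em 617/671 nm · Evaluation – percent inhibition of 671/617 nm emission ratio versus biotin and DMSO controls · Plate – 1536-well format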
JMJD2C inh = inhibitors of human GASC-1 (JMJD2C) demethylase | Q9H3R0 | GST-JMJD2C(1-420) H3K9me3 demethylation, DELFIA europium | inhibition, % at 2.35 µM | 330,000 tested, 0.069% active | AID 2099;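 active means more than half of a compound's replicate wells show inhibition beyond 50%, single wells judged on their own value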;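 further: signal counts dimethyl H3K9 product captured on neutravidin plate; 0% = median of DMSO wells and 100% = 0.3 times that DMSO median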
SMARCA2 act = SMARCA2 function activation, primary screen; 370,000 tested, 1% active; MG213 cells, MMTV-luciferase reporter, dexamethasone, overnight; activation, % at 9.1 µM; AID 652017; in the data active means activation above about 7.8%;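 further: 0% = vehicle wells and 100% = reference activator wells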
NR2E3 ag-2 = human photoreceptor-specific nuclear receptor agonism | AID 602229 | Q9Y5X4 | CHO-S Gal4-NCOR/VP16-NR2E3 two-hybrid, luciferase | inhibition of corepressor binding, % at 3.98 µM | 360,000 tested, 0.35% active;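 active means inhibition above the mean of all tested compounds plus 3 SD, cut at about 70% in these data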;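 further: 0% = DMSO with NR2E3 transfected cells and 100% = cells lacking NR2E3 construct; higher means lower luciferase signal from less NR2E3 corepressor binding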
DAX1 inh-1 = DAX1 (NR0B1) inhibition, primary screen | HEK293T StAR-luciferase reporter, SF-1/DAX-1 repression relief | 370,000 tested, 1.1% active | AID 652010 | inhibition, % at 6.8 µM;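 active means inhibition above the mean over all tested compounds plus 3 SD, cut at about 3.6% in these data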;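 further: 0% = DAX-1 cells with DMSO and 100% = cells lacking DAX-1 with DMSO; higher inhibition means more luminescence from relief of DAX-1 repression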
DAX1 inh-2 = inhibits human nuclear receptor DAX1; P51843; HEK293 Gal4-DAX1 luciferase reporter, luminescence; inhibition, % at 6.75 µM; 340,000 tested, 0.99% active;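 active means inhibition above the mean over all tested compounds plus 3 SD, cut at about 4.2% in these data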;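 further: 0% = DAX1-transfected cells with DMSO and 100% = empty-vector control cells with DMSO; inhibition shows as a rise in luminescence from relieved DAX1 repression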
Target sequence (P51843 207-470 limits assumed): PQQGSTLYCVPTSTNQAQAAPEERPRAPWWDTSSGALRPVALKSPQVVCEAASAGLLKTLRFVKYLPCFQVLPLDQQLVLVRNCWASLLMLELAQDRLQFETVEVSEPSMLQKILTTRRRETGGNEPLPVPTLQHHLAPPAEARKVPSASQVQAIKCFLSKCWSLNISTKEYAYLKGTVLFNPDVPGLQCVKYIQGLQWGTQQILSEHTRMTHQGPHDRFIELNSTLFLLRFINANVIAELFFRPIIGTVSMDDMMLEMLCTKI
Active calls of the source: *; nt = no result given. In the library only some 3.2% were active in any assay of this set; here they are far more common.

SMILES	NR2E3 ag-1	JMJD2C inh	SMARCA2 act	NR2E3 ag-2	DAX1 inh-1	DAX1 inh-2
Cc1ccc(Nc2cc(C)nc(NCc3ccccc3)n2)cc1	3	0	5	12	-1	-1
CCC(=O)Nc1cccc(-c2nc3ccc(C)cc3o2)c1	1	9	0	-108	1	3
Cc1ccccc1OCCN1C(=O)c2ccccc2C1=O	1	2	1	-93	1	2
COc1ccc(C2=NS(=O)(=O)N(C)C(C(=O)Nc3ccc4c(c3)OCO4)=C2)cc1	1	nt	-6	28	-1	0
COc1ccc(C(=O)Nc2nncs2)cc1S(=O)(=O)N1CC(c2ccccc2)CC1=O (stereo not drawn)	1	3	-1	-35	0	8.0*
NC(=O)c1ccccc1Nc1nc(NCCO)nc(N2CCCC2)n1	1	4	4	16	1	4.4*
CCOc1ccc2nc(SCC3CC3(Cl)Cl)[nH]c2c1 (stereo not drawn)	-2	6	5	-119	0	5.1*
O=C(Nc1cccnc1)c1ccc(N2CCCC2)c([N+](=O)[O-])c1	-5	-3	1	-19	0	5.2*
O=C(N/N=C/c1ccccc1)c1ccco1	0	1	2	-100	1	5.8*
Cn1c(=NC(=O)c2ccc(S(=O)(=O)N3CCCc4ccccc43)cc2)sc2cc(S(C)(=O)=O)ccc21	0	5	1	-14	0	1
Cn1c(-c2ccccc2)cc(=O)c2ccccc21	2	-3	4	-7	1	-1
Cc1ccc(S(=O)(=O)Nc2cccnc2)cc1	4	9	1	-14	-1	0
Cc1ccc(-n2nnnc2CN2CCCCC2)cc1	-1	9	1	5	0	1
C#CCSc1nnnn1-c1cccc(Cl)c1	2	-4	-1	8	-1	4.3*
O=C(NC1CCCCN(Cc2ccc(Cl)cc2)C1=O)c1cc(-c2ccccc2)no1 (stereo not drawn)	nt	nt	-3	nt	-2	nt
O=C(CSc1nc2ccccc2s1)N1CCCCC1	-1	-1	7	-85	2	3
O=C(NCc1ccc(F)cc1)c1ccncc1	2	6	0	7	0	4.4*
O=C(c1noc2c1CCc1ccccc1-2)N1CCCc2ccccc21	-1	-65	1	-33	0	0
COc1cc(C2c3cc4c(cc3C(O)C3COCC23)OCO4)cc(OC)c1OC (stereo not drawn)	nt	nt	-1	2	0	1
CCOC(=O)[C@]12CCCC=C1N(Cc1ccc(OC)cc1)C(=O)[C@@H]2CC(=O)N1CCCCC1	nt	nt	-4	nt	-1	nt
C=C(C1=CCN(S(=O)C(C)(C)C)[C@H]1CCO)c1ccccc1 (stereo partly drawn)	nt	nt	-2	4	0	1
COC(=O)C[C@H]1CC[C@@H]2[C@H](COc3ccc(NS(C)(=O)=O)cc3C(=O)N2C)O1	nt	nt	-2	nt	0	nt
CC(=O)c1cccc(Nc2ccc(-c3ccccc3F)nn2)c1	-3	2	-1	-116	3.8*	0
Cc1ccc(NC(CC(=O)c2ccccc2)C(=O)O)cc1Cl (stereo not drawn)	3	2	3	-105	4.2*	5.4*
CCOc1ccc(OCC)c(NC(=O)CSc2nnnn2CC)c1	-1	8	-1	0	0	4.3*
SMILES	NR2E3 ag-1	JMJD2C inh	SMARCA2 act	NR2E3 ag-2	DAX1 inh-1	DAX1 inh-2
CC1CCCCN1CCCNC(=O)c1ccc2c(c1)NC(=O)CN2C (stereo not drawn)	nt	nt	7.9*	1	0	1
O=C(C[C@H]1C[C@H](C(=O)N2CCOCC2)[C@@]2(CCC3CCCC3)c3[nH]c4cc(-c5ccco5)ccc4c3CCN2C1=O)NCCN1CCOCC1	nt	nt	-7	-12	3.7*	0
Cc1ccc(S(=O)(=O)NCC(c2ccco2)N2CCc3ccccc3C2)cc1 (stereo not drawn)	2	5	0	-6	0	-1
CN(C)CCN(C(=O)c1ccc2ccccc2c1)c1nc2cc3c(cc2s1)OCCO3	3	-1	1	-12	3.7*	1
COc1ccc(Oc2ccc(/C=N/NC(=O)c3cccnc3)cc2[N+](=O)[O-])cc1	0	5	0	-50	0	4.6*
N#CCC[C@H]1CC[C@]2(CCCN(Cc3ccccc3)C2)O1	nt	nt	-2	nt	1	nt
Cc1ccc2oc(-c3ccc(C)c(NC(=S)NC(=O)c4cccs4)c3)nc2c1	0	-2	6	-170	3.9*	4.7*
CCn1c2ccccc2c2cc(NC(=O)COC(=O)c3cccc(OC)c3)ccc21	nt	nt	-3	nt	-1	nt
O=c1[nH]ncc(N/N=C\c2cccnc2)c1Cl	-2	1	-2	-20	0	5.2*
C[C@H](CO)N1C[C@H](C)[C@@H](CN(C)S(=O)(=O)c2ccccc2)Oc2ccc(NC(=O)NC3CCCCC3)cc2C1=O	nt	7	-3	-27	4.2*	-1
COc1cccc(C(c2nnnn2-c2c(C)cccc2C)N2CCN(C/C=C/c3ccccc3)CC2)c1OC (stereo not drawn)	nt	nt	-2	14	-3	nt
C/C(=N\Nc1nc2ccccc2s1)c1cccs1	-3	-14	3	-135	3	1
CCCN(CC(=O)Nc1ccc(NC(C)=O)cc1)CC(=O)Nc1ccc(F)c(F)c1F	0	13	-4	-11	-1	4.6*
CCc1cc(C(=O)NNC(=S)Nc2ccccc2C)cs1	-3	-1	2	-146	3.6*	2
O=C1CNC(=O)/C(=C/c2ccco2)N1	5	-2	-4	4	0	4.4*
COc1cc(OC)cc(C(=O)Nc2ccc(-n3cnnn3)c(C)c2)c1	-1	89*	7	-42	0	-1
Cc1ccc(O)c(NC(=O)c2cc(-c3ccc(F)cc3)on2)c1	3	5	2	-15	0	0
CCCCCCCCCCCCCCCC[n+]1cccc2ccccc21	0	0	-11	24	-3	-3
Cc1ccc(-c2nc(-c3ccccc3)no2)cc1	2	1	7.8*	-118	3.9*	2
C=CCN1C(C(=O)OC)CN(Cc2cn(Cc3ccc(C)cc3)nn2)CCS1(=O)=O (stereo not drawn)	nt	nt	2	nt	0	nt
C=CCSc1[nH]c(=O)cc(C)c1C(N)=O	0	0	-4	-9	0	5.1*

Bioassay records: PubChem BioAssay, several laboratories
